Pf Dd2 growth = P. falciparum Dd2 growth inhibition; activity change, % at 10 µM; AID 1159554; SYBR Green, 72 h; active compounds read low; 2.3% of 94,000 active; in the data active = activity change below about -80%; inconclusive = no clear call, values can overlap the other calls
T cruzi growth-1 = blocks T. cruzi growth in NIH3T3 culture; T. cruzi beta-gal in NIH3T3, GalScreen luminescence, 90 h; inhibition, % at 8.34 µM; 5.9% of 77,000 active;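 active = mean inhibition above about 93%, with at least 55% of replicates each passing it, limit read from the data, passing the limit was not always enough; inconclusive = only one of those two conditions holds; inactive = neither condition holds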
IDH1 R132H inh = IDH1 R132H (human) inhibition; O75874; IDH1 R132H reductase, diaphorase/resazurin fluorescence, 60 min; inhibition, % at 10 µM; 0.18% of 70,000 active; AID 624101; in the data active = inhibition above about 34%; inconclusive = no clear call, values can overlap the other calls; inactive = below about 11%
Target sequence (O75874 whole entry R132H): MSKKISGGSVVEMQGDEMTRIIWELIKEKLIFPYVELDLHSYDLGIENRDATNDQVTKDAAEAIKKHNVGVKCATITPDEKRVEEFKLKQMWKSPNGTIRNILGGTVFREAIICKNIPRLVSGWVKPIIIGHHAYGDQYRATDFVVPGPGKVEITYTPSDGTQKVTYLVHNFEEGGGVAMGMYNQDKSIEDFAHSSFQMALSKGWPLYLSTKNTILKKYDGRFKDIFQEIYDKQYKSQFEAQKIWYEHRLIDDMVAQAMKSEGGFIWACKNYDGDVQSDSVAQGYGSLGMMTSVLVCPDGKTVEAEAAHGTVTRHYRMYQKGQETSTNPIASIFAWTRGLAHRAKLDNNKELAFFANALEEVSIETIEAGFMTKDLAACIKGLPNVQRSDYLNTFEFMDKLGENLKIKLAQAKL
GASC1 inh = blocks human GASC-1 (KDM4C) demethylase activity | 0.15% of 96,000 active | inhibition, % at 12.5 µM | Q9H3R0 | GST-KDM4C 2-372, H3K9me3 peptide, LANCE TR-FRET;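 active = mean replicate inhibition above about 25%, with at least 55% of replicates also reaching it, limit read from the data, passing the limit was not always enough; inconclusive = only one of those two conditions met; inactive = neither condition met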
Target sequence (Q9H3R0 2-372 limits assumed): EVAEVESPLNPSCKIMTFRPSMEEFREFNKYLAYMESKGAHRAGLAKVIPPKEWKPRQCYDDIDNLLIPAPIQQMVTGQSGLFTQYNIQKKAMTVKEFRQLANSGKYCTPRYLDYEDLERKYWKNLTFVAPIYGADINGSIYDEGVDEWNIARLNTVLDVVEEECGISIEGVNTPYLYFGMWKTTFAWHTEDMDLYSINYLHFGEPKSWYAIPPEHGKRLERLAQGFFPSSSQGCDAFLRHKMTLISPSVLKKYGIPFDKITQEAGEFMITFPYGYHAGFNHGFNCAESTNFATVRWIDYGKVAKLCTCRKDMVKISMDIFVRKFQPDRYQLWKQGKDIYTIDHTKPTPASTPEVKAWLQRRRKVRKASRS
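System: N-terminal GST-fused human GASC-1 (KDM4C) fragment, residues 2-372; amount: enzyme final amount 10 nM; incubation: reaction 30 min RT, detection step 1 h RT; medium: HEPES buffer, pH 7.5, plus ascorbate; technique: LANCE TR-FRET, Eu antibody, ULight-streptavidin, EDTA, ex 340 nm, em 618/671 nm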
T cruzi growth-2 = inhibitors of T. cruzi proliferation; shares compounds with T cruzi growth-1; T. cruzi beta-gal in NIH3T3, GalScreen luminescence, 90 h; inhibition, % at 8.35 µM; 72% of 5,600 active; AID 651739;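 active = mean replicate inhibition above about 95% and at least 55% of replicates individually reaching it, limit read from the data; inconclusive = only one of the two criteria is met; inactive = neither criterion is met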
T cruzi growth-3 = inhibitors of T. cruzi proliferation. shares compounds with T cruzi growth-1. T. cruzi beta-gal in NIH3T3, GalScreen luminescence, 90 h. inhibition, % at 2.09 µM. 21% of 5,600 active. AID 651740;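 active = mean inhibition above about 95%, with at least 55% of replicates also reaching it, limit read from the data; inconclusive = meets just one of the two conditions; inactive = meets neither condition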
NIH3T3 tox = cytotoxicity in mouse NIH/3T3 fibroblasts | shares compounds with T cruzi growth-1 | NIH/3T3 viability, CellTiter-Glo ATP luminescence, 90 h | cytotoxicity (signal decrease), % at 8.35 µM | 14% of 5,600 active;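 active = mean signal decrease across replicates above about 35% based on untreated-well scatter, with enough replicates individually passing, limit read from the data; inconclusive = no rule stated though some were filed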
3T3 cytotox 2 = cytotoxicity in mouse NIH/3T3 fibroblasts | shares compounds with T cruzi growth-1 | NIH/3T3 viability, CellTiter-Glo ATP luminescence, 90 h | inhibition, % at 24.9 µM | 56% of 5,600 active | AID 651744;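 active = mean loss of cell viability signal at or above a set limit, and enough replicates individually reaching it; inconclusive = meets only the mean limit or only the replicate share; inactive = meets neither condition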
Large screens that a line does not name were inactive (follow-up assays come after a bar, where shown); ! = repeats disagree. Shown are actives, neighbours in structure and some others; about 5.8% of the full set was active somewhere.

CO[C@@H]1CN(C)C(=O)c2ccc(NC(=O)C3CC3)cc2OC[C@H](C)N(C(=O)c2cccnc2)C[C@H]1C	none
C[C@H](CO)N1C[C@H](C)[C@@H](CN(C)C(=O)C2CC2)Oc2cc(C#Cc3ccccc3)ccc2S1(=O)=O	none
OC[C@@H]1[C@H](c2ccc(C#CC3CCCC3)cc2)[C@H]2CN(CCC(F)(F)F)CCCCN12	Pf Dd2 growth inconclusive, T cruzi growth-1 101.2 (no result: IDH1 R132H inh) | T cruzi growth-2 inactive | T cruzi growth-3 109.2 | NIH3T3 tox 58.0 | 3T3 cytotox 2 105.0
CC(C)CC#Cc1ccc2c(c1)O[C@@H](CN(C)Cc1ccccc1F)[C@@H](C)CN([C@@H](C)CO)S2(=O)=O	T cruzi growth-1 127 | T cruzi growth-2 inactive | T cruzi growth-3 112 | NIH3T3 tox inactive | 3T3 cytotox 2 105
CN(CC(=O)Nc1ccc(F)c(Cl)c1)S(=O)(=O)c1ccc(F)cc1	none (no result: Pf Dd2 growth, T cruzi growth-1, GASC1 inh)
C[C@H]1CCCCO[C@@H](CN(C)C(=O)Nc2ccc(F)cc2)[C@@H](C)CN([C@@H](C)CO)C(=O)c2cc(NS(=O)(=O)c3cccs3)ccc2O1	none
CC(C)C1C(=O)N(S(C)(=O)=O)[C@@H]2CCN(C(=O)/C=C/CN3CCCCC3)[C@@H]12 (stereo not given in full)	none (no result: Pf Dd2 growth, T cruzi growth-1, GASC1 inh)
CCCNC(=O)N(C)C[C@H]1Oc2cc(C#Cc3cccc(F)c3)ccc2S(=O)(=O)N([C@@H](C)CO)C[C@@H]1C	T cruzi growth-1 116 | T cruzi growth-2 112 | T cruzi growth-3 inactive | NIH3T3 tox inactive | 3T3 cytotox 2 66
CN(C)C(=O)[C@@H]1[C@@H](CO)[C@@H]2Cn3c(ccc(-c4cccc(F)c4)c3=O)[C@H]1N2Cc1ccccc1	T cruzi growth-1 102.8 (no result: Pf Dd2 growth, IDH1 R132H inh) | T cruzi growth-2 inactive | T cruzi growth-3 inactive | NIH3T3 tox inactive | 3T3 cytotox 2 inactive
C[C@@H]1CN([C@@H](C)CO)C(=O)c2cc(NC(=O)C3CCCCC3)ccc2O[C@@H]1CN(C)Cc1ccc(C(F)(F)F)cc1	T cruzi growth-1 72.2 | T cruzi growth-2 inactive | T cruzi growth-3 inactive | NIH3T3 tox inactive | 3T3 cytotox 2 31.4
C[C@H]1CCCCO[C@@H](CN(C)S(=O)(=O)c2ccccc2)[C@@H](C)CN([C@@H](C)CO)C(=O)c2cc(NC(=O)Nc3ccccc3)ccc2O1	none
CCCN(C)C[C@H]1OCCCC[C@@H](C)Oc2ccc(NC(=O)C3CCCCC3)cc2C(=O)N([C@H](C)CO)C[C@@H]1C	none (no result: IDH1 R132H inh)
C[C@H]1CN([C@@H](C)CO)C(=O)c2cc(NC(=O)CCCN(C)C)ccc2O[C@@H]1CN(C)S(C)(=O)=O	T cruzi growth-1 104.2 | T cruzi growth-2 inactive | T cruzi growth-3 inactive | NIH3T3 tox inactive | 3T3 cytotox 2 inactive
O=C(CN1CCOCC1)N1CCCCN2[C@H](C1)[C@@H](c1ccc(C#Cc3ccccc3)cc1)[C@@H]2CO	T cruzi growth-1 112 (no result: IDH1 R132H inh) | T cruzi growth-2 107 | T cruzi growth-3 inactive | NIH3T3 tox inactive | 3T3 cytotox 2 101
CCCNC(=O)[C@H]1[C@H](CO)[C@H]2Cn3c(ccc(-c4ccccc4)c3=O)[C@@H]1N2C(=O)CC1CC1	T cruzi growth-1 106.2 (no result: IDH1 R132H inh) | T cruzi growth-2 inactive | T cruzi growth-3 inactive | NIH3T3 tox inactive | 3T3 cytotox 2 inactive
Cc1cccc(-c2ccc([C@H]3[C@H](CO)N4CCCCN(C(=O)c5ccc6c(c5)OCO6)C[C@@H]34)cc2)c1	T cruzi growth-1 113.8 (no result: IDH1 R132H inh) | T cruzi growth-2 102.6 | T cruzi growth-3 inactive | NIH3T3 tox inactive | 3T3 cytotox 2 103.4
Cc1cc(NC(=O)C(=O)NCCCN2CCOCC2)ccc1Br	none (no result: Pf Dd2 growth, T cruzi growth-1, GASC1 inh)
C[C@H](CO)N1C[C@H](C)[C@H](CN(C)C(=O)c2cccc(F)c2)Oc2cc(-c3ccncc3)ccc2S1(=O)=O	T cruzi growth-1 108.9 | T cruzi growth-2 inactive | T cruzi growth-3 inactive | NIH3T3 tox inactive | 3T3 cytotox 2 inactive
C[C@H](CO)N1C[C@H](C)[C@@H](CN(C)CC2CC2)Oc2ccc(NS(=O)(=O)c3cccs3)cc2C1=O	none
Cc1noc(C)c1S(=O)(=O)N(C)C[C@@H]1OCCCC[C@@H](C)Oc2ccc(NC(=O)Nc3ccc(C(F)(F)F)cc3)cc2C(=O)N([C@H](C)CO)C[C@@H]1C	none (no result: IDH1 R132H inh)
C[C@@H]1CN([C@@H](C)CO)S(=O)(=O)c2ccc(C3=CCCCC3)cc2O[C@@H]1CN(C)C(=O)c1ccccc1	T cruzi growth-1 108 (no result: IDH1 R132H inh) | T cruzi growth-2 inactive | T cruzi growth-3 inactive | NIH3T3 tox inactive | 3T3 cytotox 2 70
C[C@@H]1CCCCO[C@@H](CN(C)S(C)(=O)=O)[C@@H](C)CN([C@H](C)CO)C(=O)c2cc(N(C)C)ccc2O1	T cruzi growth-1 101! (no result: IDH1 R132H inh) | T cruzi growth-2 inactive | T cruzi growth-3 inactive | NIH3T3 tox inactive | 3T3 cytotox 2 inactive
Cc1ccc(S(=O)(=O)N(C)C[C@@H]2Oc3cc(C#Cc4ccccc4)ccc3S(=O)(=O)N([C@H](C)CO)C[C@@H]2C)cc1	none (no result: T cruzi growth-1)
COc1ccc(S(=O)(=O)Nc2ccc3c(c2)C(=O)N([C@@H](C)CO)C[C@@H](C)[C@@H](CN(C)Cc2ccc(Cl)c(Cl)c2)OCCCC[C@@H](C)O3)cc1	none (no result: T cruzi growth-1)
C/C=C/c1cnc2c(c1)C(=O)N([C@@H](C)CO)C[C@H](C)[C@H](CN(C)Cc1ccccc1F)O2	none (no result: T cruzi growth-1)
C[C@@H]1CCCCO[C@@H](CN(C)CC2CCCCC2)[C@H](C)CN([C@@H](C)CO)C(=O)c2cc(NC(=O)NC3CCCCC3)ccc2O1	T cruzi growth-1 98.8 | T cruzi growth-2 109.1 | T cruzi growth-3 inactive | NIH3T3 tox inactive | 3T3 cytotox 2 105.6
Cc1ccc(C(=O)Nc2cccc(NC(=O)COc3ccc(Br)cc3)c2)cc1	none (no result: Pf Dd2 growth, T cruzi growth-1, GASC1 inh)
Cc1cc(I)ccc1NC(=O)Cn1ccc([N+](=O)[O-])n1	none (no result: Pf Dd2 growth, T cruzi growth-1, GASC1 inh)
CCc1csc(N2[C@@H](C#N)[C@@H](c3ccc(-c4ccc(F)cc4)cc3)[C@@H]2CO)n1	T cruzi growth-1 98 (no result: IDH1 R132H inh) | T cruzi growth-2 98 | T cruzi growth-3 inactive | NIH3T3 tox 49 | 3T3 cytotox 2 83
C[C@@H]1CCCCO[C@@H](CN(C)Cc2ccc(C(F)(F)F)cc2)[C@@H](C)CN([C@@H](C)CO)C(=O)c2cc(NC(=O)Nc3cccc4ccccc34)ccc2O1	T cruzi growth-1 inconclusive | T cruzi growth-2 108 | T cruzi growth-3 100 | NIH3T3 tox inactive | 3T3 cytotox 2 inactive
C[C@H]1CCCCO[C@H](CN(C)Cc2ccccc2)[C@@H](C)CN([C@@H](C)CO)C(=O)c2cc(NS(=O)(=O)c3ccc(Cl)cc3)ccc2O1	T cruzi growth-1 108.5 (no result: IDH1 R132H inh) | T cruzi growth-2 101.4 | T cruzi growth-3 inactive | NIH3T3 tox inactive | 3T3 cytotox 2 104.2
C[C@@H]1CCCCO[C@H](CN(C)C(=O)Nc2ccc(C(F)(F)F)cc2)[C@H](C)CN([C@H](C)CO)C(=O)c2cc(NS(=O)(=O)c3ccc(Cl)cc3)ccc2O1	T cruzi growth-1 99 | T cruzi growth-2 inconclusive | T cruzi growth-3 118 | NIH3T3 tox inactive | 3T3 cytotox 2 inactive
Cc1cc(OCC(=O)Nc2ncn[nH]2)c(C)cc1Br	none (no result: Pf Dd2 growth, T cruzi growth-1, GASC1 inh)
CC(C)(C)c1ccc(SCC(O)CSc2nc3c(cc2C#N)CCCC3)cc1 (stereo not given)	none (no result: Pf Dd2 growth, T cruzi growth-1, GASC1 inh)
